Reference: ChEMBL document CHEMBL4689842, “EUbOPEN Chemogenomics Library wave 1” (2021)
“And” between values parts separate entries of the source, which are not always exact repeats. Identical values can stand only once.

Columns and labels:
Fibroblast = assay: Incucyte cell viability with human fibroblast; assay type: toxicity, cell-based; conditions: 10 µM, compound concentration 10 uM; further: filed as whole numbers so only -1 and 0 and 1 occur
HEK-293T = assay: Multiplex assay against HEK293T; assay type: toxicity, cell-based; conditions: human;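 on Population Tubulin-Different-Phenotype (%): share of the cells with healthy nuclei that show this phenotype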
Outline: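 Phenotypes for tubulin, mitochondrial mass and membrane permeability are expressed as per cents of healthy-nucleus cells. Cells were stained live at seeding with Hoechst33342, BioTracker Green Microtubule Cytoskeleton Dye, MitoTracker Red and Annexin V Alexa Fluor 680, then imaged after compound addition on a CQ1 microscope at 37°C and 5% CO2. Machine-learning gating in CellPathfinder separated Hoechst high-intensity objects from normal cells, divided normal cells by nuclear state (healthy, pyknosed, fragmented) and divided pyknosed cells into mitotic or apoptotic.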

[1] = 12 h, 1 µM, compound concentration 1 uM, replicate 1
[2] = 12 h, 1 µM, compound concentration 1 uM, replicate 2
[3] = 12 h, 10 µM, compound concentration 10 uM, replicate 1
[4] = 12 h, 10 µM, compound concentration 10 uM, replicate 2
[5] = 24 h, 1 µM, compound concentration 1 uM, replicate 1
[6] = 24 h, 1 µM, compound concentration 1 uM, replicate 2
[7] = 24 h, 10 µM, compound concentration 10 uM, replicate 1
[8] = 24 h, 10 µM, compound concentration 10 uM, replicate 2
[9] = 48 h, 10 µM, compound concentration 10 uM, replicate 1
[10] = 48 h, 10 µM, compound concentration 10 uM, replicate 2

COc1cc(N2CCC(N(C)C)CC2)ccc1Nc1ncc(Cl)c(Nc2ccccc2P(C)(C)=O)n1
Growth Rate (Fibroblast; 0 h, replicate number 2, timepoint 0 hours): 0 | Growth Rate (Fibroblast; 6 h, replicate number 1, timepoint 6 hours): 1 | Growth Rate (Fibroblast; 12 h, replicate number 1, timepoint 12 hours): 0 | Growth Rate (Fibroblast; 12 h, replicate number 2, timepoint 12 hours): 1 | Growth Rate (Fibroblast; 18 h, replicate number 1, timepoint 18 hours): 0 | Growth Rate (Fibroblast; 18 h, replicate number 2, timepoint 18 hours): 1 | Growth Rate (Fibroblast; 24 h, replicate number 1, timepoint 24 hours): 0 | Population Apoptotic (%) (HEK-293T; [1]): 16% | Population Fragmented Nuclei (%) (HEK-293T; [1]): 19% | Population Healthy Nuclei (%) (HEK-293T; [1]): 61% | Population Hoechst High Intensity Objects (%) (HEK-293T; [1]): 14% | Population Membrane Permeable-Phenotype (%) (HEK-293T; [1]): 1% | Population Mitochondria Different-Phenotype (%) (HEK-293T; [1]): 9% | Population Mitotic Cells (%) (HEK-293T; [1]): 83% | Population Normal (%) (HEK-293T; [1]): 85% | Population Pyknosed Nuclei (%) (HEK-293T; [1]): 18% | Population Tubulin-Different-Phenotype (%) (HEK-293T; [1]): 7% | Total Cell Count (HEK-293T; [1]): 684 | Population Apoptotic (%) (HEK-293T; [2]): 14% | Population Fragmented Nuclei (%) (HEK-293T; [2]): 8% | Population Healthy Nuclei (%) (HEK-293T; [2]): 84% | Population Hoechst High Intensity Objects (%) (HEK-293T; [2]): 5% | Population Mitochondria Different-Phenotype (%) (HEK-293T; [2]): 19% | Population Mitotic Cells (%) (HEK-293T; [2]): 85% | Population Normal (%) (HEK-293T; [2]): 94% | Population Pyknosed Nuclei (%) (HEK-293T; [2]): 6% | Population Tubulin-Different-Phenotype (%) (HEK-293T; [2]): 21% | Total Cell Count (HEK-293T; [2]): 1309 | Population Fragmented Nuclei (%) (HEK-293T; [3]): 10% and 13% | Population Healthy Nuclei (%) (HEK-293T; [3]): 23% and 51% | Population Hoechst High Intensity Objects (%) (HEK-293T; [3]): 21% and 20% | Population Membrane Permeable-Phenotype (%) (HEK-293T; [3]): 0% and 6% | Population Mitotic Cells (%) (HEK-293T; [3]): 29% and 78% | Population Normal (%) (HEK-293T; [3]): 78% and 79% | Population Pyknosed Nuclei (%) (HEK-293T; [3]): 66% and 35% | Population Tubulin-Different-Phenotype (%) (HEK-293T; [3]): 97% and 54% | Total Cell Count (HEK-293T; [3]): 211 and 606 | Population Fragmented Nuclei (%) (HEK-293T; [4]): 3% | Population Hoechst High Intensity Objects (%) (HEK-293T; [4]): 12% and 9% | Population Membrane Permeable-Phenotype (%) (HEK-293T; [4]): 3% | Population Mitochondria Different-Phenotype (%) (HEK-293T; [4]): 86% and 54% | Population Mitotic Cells (%) (HEK-293T; [4]): 41% and 87% | Population Normal (%) (HEK-293T; [4]): 87% and 90% | Population Tubulin-Different-Phenotype (%) (HEK-293T; [4]): 100% and 85% | Population Apoptotic (%) (HEK-293T; [5]): 14% | Population Fragmented Nuclei (%) (HEK-293T; [5]): 17% | Population Healthy Nuclei (%) (HEK-293T; [5]): 69% | Population Hoechst High Intensity Objects (%) (HEK-293T; [5]): 9% | Population Membrane Permeable-Phenotype (%) (HEK-293T; [5]): 5% | Population Mitochondria Different-Phenotype (%) (HEK-293T; [5]): 8% | Population Mitotic Cells (%) (HEK-293T; [5]): 85% | Population Normal (%) (HEK-293T; [5]): 90% | Population Pyknosed Nuclei (%) (HEK-293T; [5]): 12% | Population Tubulin-Different-Phenotype (%) (HEK-293T; [5]): 14% | Total Cell Count (HEK-293T; [5]): 667 | Population Apoptotic (%) (HEK-293T; [6]): 12% | Population Fragmented Nuclei (%) (HEK-293T; [6]): 20% | Population Healthy Nuclei (%) (HEK-293T; [6]): 77% | Population Hoechst High Intensity Objects (%) (HEK-293T; [6]): 4% | Population Membrane Permeable-Phenotype (%) (HEK-293T; [6]): 3% | Population Mitochondria Different-Phenotype (%) (HEK-293T; [6]): 4% | Population Mitotic Cells (%) (HEK-293T; [6]): 87% | Population Normal (%) (HEK-293T; [6]): 95% | Population Pyknosed Nuclei (%) (HEK-293T; [6]): 2% | Population Tubulin-Different-Phenotype (%) (HEK-293T; [6]): 19% | Total Cell Count (HEK-293T; [6]): 2108 | Population Apoptotic (%) (HEK-293T; [7]): 74% and 37% | Population Fragmented Nuclei (%) (HEK-293T; [7]): 12% and 14% | Population Healthy Nuclei (%) (HEK-293T; [7]): 31% and 55% | Population Hoechst High Intensity Objects (%) (HEK-293T; [7]): 24% and 22% | Population Membrane Permeable-Phenotype (%) (HEK-293T; [7]): 1% and 7% | Population Mitochondria Different-Phenotype (%) (HEK-293T; [7]): 98% and 51% | Population Mitotic Cells (%) (HEK-293T; [7]): 25% and 62% | Population Normal (%) (HEK-293T; [7]): 75% and 77% | Population Pyknosed Nuclei (%) (HEK-293T; [7]): 55% and 30% | Population Tubulin-Different-Phenotype (%) (HEK-293T; [7]): 98% and 73% | Total Cell Count (HEK-293T; [7]): 229 and 561 | Population Fragmented Nuclei (%) (HEK-293T; [8]): 7% and 5% | Population Hoechst High Intensity Objects (%) (HEK-293T; [8]): 19% and 9% | Population Membrane Permeable-Phenotype (%) (HEK-293T; [8]): 0% and 10% | Population Mitochondria Different-Phenotype (%) (HEK-293T; [8]): 95% and 60% | Population Normal (%) (HEK-293T; [8]): 80% and 90% | Population Tubulin-Different-Phenotype (%) (HEK-293T; [8]): 95% and 93% | Population Apoptotic (%) (HEK-293T; [9]): 77% | Population Fragmented Nuclei (%) (HEK-293T; [9]): 18% | Population Healthy Nuclei (%) (HEK-293T; [9]): 34% | Population Hoechst High Intensity Objects (%) (HEK-293T; [9]): 23% | Population Membrane Permeable-Phenotype (%) (HEK-293T; [9]): 0% | Population Mitochondria Different-Phenotype (%) (HEK-293T; [9]): 100% | Population Mitotic Cells (%) (HEK-293T; [9]): 22% | Population Normal (%) (HEK-293T; [9]): 76% | Population Pyknosed Nuclei (%) (HEK-293T; [9]): 47% | Population Tubulin-Different-Phenotype (%) (HEK-293T; [9]): 100% | Total Cell Count (HEK-293T; [9]): 239 | Population Apoptotic (%) (HEK-293T; [10]): 91% | Population Fragmented Nuclei (%) (HEK-293T; [10]): 8% | Population Healthy Nuclei (%) (HEK-293T; [10]): 17% | Population Hoechst High Intensity Objects (%) (HEK-293T; [10]): 17% | Population Mitochondria Different-Phenotype (%) (HEK-293T; [10]): 90% | Population Mitotic Cells (%) (HEK-293T; [10]): 8% | Population Normal (%) (HEK-293T; [10]): 82% | Population Pyknosed Nuclei (%) (HEK-293T; [10]): 74% | Population Tubulin-Different-Phenotype (%) (HEK-293T; [10]): 85% | Total Cell Count (HEK-293T; [10]): 147
